hERG protect – hERG (human) protection from proarrhythmic block. AID 1511. CHO-hERG, FluxOR thallium flux, dofetilide IC70 present. Q12809. actives 0.51% (n = 310,000). activation (rescue from dofetilide block), less the hit threshold, % at 10 µM;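 active = activation above the mean of controls blocked by dofetilide plus 5 SD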;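 also: thallium influx through hERG after potassium depolarization seen as dye fluorescence rise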
Kir21 block – inhibitors of mouse Kir2.1 inward-rectifier potassium channel. P35561. HEK293-Kir2.1, FluxOR thallium flux fluorescence; stronger effect = lower value. B-score at 10 µM. actives 0.85% (n = 310,000). AID 1672;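 active = fluorescence ratio B-score at or below minus 3 SD of library scores, with starting-brightness B-score within 2 SD, cut at about -4.2 in these data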;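 also: channel flux triggered by added potassium and thallium sulfate stimulus; B-score of peak minus minimum fluorescence over baseline after thallium stimulus; more negative B-score means stronger Kir2.1 block with less thallium influx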
Target sequence (P35561 whole entry, looked up): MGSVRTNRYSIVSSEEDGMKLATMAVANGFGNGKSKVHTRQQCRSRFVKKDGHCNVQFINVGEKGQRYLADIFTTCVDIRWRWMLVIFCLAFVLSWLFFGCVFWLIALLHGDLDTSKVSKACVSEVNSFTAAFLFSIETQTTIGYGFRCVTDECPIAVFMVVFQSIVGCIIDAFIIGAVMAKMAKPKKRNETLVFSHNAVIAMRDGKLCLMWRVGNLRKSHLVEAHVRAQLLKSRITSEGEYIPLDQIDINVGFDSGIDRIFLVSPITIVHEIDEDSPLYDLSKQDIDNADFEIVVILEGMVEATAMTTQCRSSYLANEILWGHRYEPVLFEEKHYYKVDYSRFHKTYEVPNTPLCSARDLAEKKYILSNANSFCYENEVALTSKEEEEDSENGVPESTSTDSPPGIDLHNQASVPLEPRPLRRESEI
KCNK3 inh – human KCNK3 channel inhibition, primary screen; O14649; CHO-KCNK3 thallium flux, FluxOR fluorescence; stronger effect = lower value; B-score at 10 µM; actives 0.84% (n = 340,000); AID 602410;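 active = B-score under library mean minus 4 SD, starting fluorescence ratio at most library mean plus 5 SD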;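 also: more negative B-score means stronger inhibition of thallium flux through KCNK3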
KCNK9 inh – human KCNK9 channel inhibition; Q9NPC2; HEK293 KCNK9, FluxOR thallium flux fluorescence; stronger effect = lower value; B-score at 10 µM; actives 1.2% (n = 310,000);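 active = ratio B-score over 3 SD below the library mean, with starting fluorescence within 5 SD of its mean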;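 also: negative B-score means less thallium flux so channel inhibition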
KCNQ1 pot – potentiates or activates the human KCNQ1 potassium channel; P51787; CHO-K1 KCNQ1, thallium flux FluxOR fluorescence; stronger effect = higher value; B-score at 10 µM; actives 0.35% (n = 310,000);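 active = fluorescence ratio B-score, a plate-corrected score, at least three library SD, with initial intensity B-score within 5 SD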
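Medium – assay buffer, equal DMSO in all wells · Material – CHO-K1 cell line with stable KCNQ1 potassium channel expression · Signal – kinetic FluxOR thallium fluorescence, 10-s 1-Hz baseline, 110-s post-stimulus read · Compound – single concentration per compound, DMSO matched to controls · Schedule – 37 °C overnight plating, 90-min dark dye load, 20-min compound pretreatment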
KCNQ1 block – blocks the human KCNQ1 potassium channel; P51787; CHO-K1 KCNQ1, FluxOR thallium flux fluorescence; stronger effect = higher value; B-score at 10 µM; actives 1.3% (n = 310,000); AID 2642;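 active = compounds whose thallium flux B-score, printed positive for inhibition, exceeds three library SD while starting fluorescence stays within three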;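 also: channel opened by potassium depolarization with thallium stimulus after 20 min compound exposure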
KCNQ1 inh valid – reconfirmed blocker of the human KCNQ1 potassium channel; shares compounds with KCNQ1 block; KCNQ1 cell line, FluxOR thallium flux fluorescence; inhibition, % at 10 µM; actives 93% (n = 1,600);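 active = primary screen active, with duplicate mean exceeding buffer control mean plus 3 SD of buffer wells, cut at about 28% in these data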;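 also: 0% = buffer control ratio and 100% = XE991 inhibitor control ratio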
CHO Tl flux – counter-screen for KCNQ1 inhibitors: effect in parental CHO cells; shares compounds with KCNQ1 block; parental CHO-K1, FluxOR thallium flux fluorescence ratio; stronger effect = lower value; zero means no signal rise above baseline; fluorescence ratio (Tl flux) at 10 µM; actives 21% (n = 1,600); AID 588366;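 active = mean of duplicate thallium-flux fluorescence ratios in parental host cells more than 5 SD below the buffer control mean, cut at about 0.38 in these data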;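 also: ratio is peak minus minimum fluorescence divided by baseline fluorescence; actives read low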
KCNQ1 APC inh – blocks human KCNQ1 current in automated patch clamp. calls only at 10 µM. KCNQ1-CHO cells. shares compounds with KCNQ1 block. AID 624120. actives 20% (n = 490);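 active = KCNQ1 current drop exceeding 3 SD of negative control wells, seen in both duplicate runs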;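 also: steady state current during a 2 s step from -80 to +40 mV; negative values mean current inhibition and positive values mean potentiation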
KCNQ2 inh – selectivity of KCNQ1 inhibitors: inhibition of rat KCNQ2 channel; actives 71% (n = 1,600); shares compounds with KCNQ1 block; AID 651746; inhibition, % at 10 µM; KCNQ2 cells, FluxOR thallium flux fluorescence;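 active = mean percent inhibition of the KCNQ2 thallium signal more than 5 SD above the buffer-only control wells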;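 also: KCNQ2 expressed in CHO cells; 0% = buffer control wells and 100% = XE-991 inhibitor control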
KCNQ1 KCNE1 spec – human KCNQ1/KCNE1 inhibition in KCNQ1 specificity screen; shares compounds with KCNQ1 block; KCNQ1/KCNE1 cells, FluxOR thallium flux fluorescence; inhibition, % at 10 µM; actives 77% (n = 1,600); AID 652147;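 active = mean percent inhibition of duplicate wells above the buffer-only control mean plus 3 SD of those controls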;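 also: 0% = buffer only wells and 100% = XE-991 inhibitor control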
The depositor's hits bear a star; i = inactive; x = no result shown; + = active, no number. Most compounds without a hit are left out; they make up all but 3.7% or so of the library.

SMILES | hERG protect | Kir21 block | KCNK3 inh | KCNK9 inh | KCNQ1 pot | KCNQ1 block | KCNQ1 inh valid | CHO Tl flux | KCNQ2 inh | KCNQ1 KCNE1 spec | others
O=C1c2ccccc2C(O)N1Cc1ccco1 (stereo not drawn) | -7 | -0.89 | i | i | i | i | x | x | x | x
O=C(Nc1ccc(OC(F)(F)F)cc1)Oc1ccccc1N1CCOCC1 | -8 | -0.37 | i | i | i | 6* | 50* | 0.5 | 70%* | 39%*
COc1ccc(NC(=O)Nc2cccc([N+](=O)[O-])c2)cc1Cl | -10 | -0.56 | i | i | i | i | x | x | x | x
O=C(O)C(Oc1ccc(Cl)cc1)c1ccc(Cl)cc1 (stereo not drawn) | x | x | i | x | x | x | x | x | x | x
COC(=O)C(C)n1nc(C)n(-c2ccc(C)cc2)c1=O (stereo not drawn) | -11 | 0.93 | i | i | i | i | x | x | x | x
CC(NC(=O)Nc1ccc(Br)cc1)C(C)(C)C (stereo not drawn) | -11 | -0.55 | i | i | i | 8* | 60* | 0.43 | 69%* | 66%*
CC(C)(C)N=Cc1c(O)ccc2oc3c(c12)CCCC3 | -16 | -4.3 | i | -7.9* | i | 9* | 0 | 0.46 | 60%* | i
COC(=O)C(C)Sc1nc2c(cnn2-c2ccc(Cl)cc2)c(=O)[nH]1 (stereo not drawn) | -2 | -0.15 | i | i | i | i | x | x | x | x
Cc1ccc(S(=O)(=O)N2CCCc3cc(NC(=O)c4c(F)cccc4F)ccc32)cc1 | -7 | 1.4 | i | i | i | 7* | 66* | 0.44 | 85%* | 100%*
Cc1ccccc1Nc1nc(N)nc(CCl)n1 | -3 | -1.8 | i | i | i | i | x | x | x | x
CCCCCC(=O)NC(=S)NC1C2CC3CC(C2)CC1C3 (stereo not drawn) | -10 | 0.54 | i | i | i | 7* | 66* | 0.48 | 79%* | 64%*
Cn1cc(CN2CCC(O)CC2)c(-c2ccc(Oc3ccccc3)cc2)n1 | -9 | -0.11 | i | i | i | i | x | x | x | x
COc1ccc(S(=O)(=O)N2CCOCC2)c2ccccc12 | -11 | -0.12 | i | i | i | i | x | x | x | x
Fc1ccc(F)c(NC(=S)NCCc2ccccc2)c1 | -5 | -0.82 | i | i | i | 7* | 53* | 0.56 | 81%* | 71%*
O=S(=O)(c1cccc(NC(=S)Nc2ccc(Br)cc2Cl)c1)N1CCOCC1 | -10 | -1 | i | i | i | 9* | 0 | 0.56 | i | i
COc1ccc(NC(=O)CCOc2ccccc2F)cc1S(=O)(=O)N1CCCCC1 | x | x | i | x | x | x | x | x | x | x
COc1ccc(/C=C/C(=O)Nc2ccccc2C(=O)N2CCCC2)cc1 | -15 | -1.4 | i | i | i | i | x | x | x | x
CCOC(=O)Cn1cnc2scc(-c3ccccc3)c2c1=O | -4 | -0.73 | i | i | i | i | x | x | x | x
CCOc1ccc2[nH]c3c(NCC(C)C)ncnc3c2c1 | -16 | -1.5 | i | i | i | 6* | 69* | 0.44 | 94%* | 70%*
S=C(Nc1cccc(Cl)c1)NC1CCCCC1 | -12 | -0.61 | i | i | i | 8* | 50* | 0.55 | 60%* | 62%*
CCCCOCCCNc1ncnc2c1[nH]c1ccccc12 | -31 | -9.6* | i | i | i | 9* | 154* | 0.36* | 121%* | 198%*
COc1cccc(CNC(=O)CN2C(=O)c3ccccc3S2(=O)=O)c1 | -6 | 2.6 | i | i | i | i | x | x | x | x
Cc1ccc(NC(=S)NCCC(c2ccccc2)c2ccccc2)c(C)c1 | -11 | -1.8 | i | i | i | i | x | x | x | x
Cc1cc(NC2CCCCC2)nc2ccccc12 | -19 | -0.68 | i | i | i | 6* | 58* | 0.45 | 59%* | 49%*
C/C(O)=c1/ccc2cccc3nc(C)nc1c23 | -28 | -9 | i | i | i | 8* | 117* | 0.25* | i | i
SMILES | hERG protect | Kir21 block | KCNK3 inh | KCNK9 inh | KCNQ1 pot | KCNQ1 block | KCNQ1 inh valid | CHO Tl flux | KCNQ2 inh | KCNQ1 KCNE1 spec | others
CCc1nnc(NC(=O)CCC2CCCCC2)s1 | -3 | 1.4 | i | i | i | i | x | x | x | x
CCC(C)(C)c1ccc(OCC(=O)Nc2ccncc2)cc1 | -23 | 1.9 | i | i | i | 8* | 138* | 0.44 | 92%* | 72%* | KCNQ1 APC inh=i
Cc1nc(N2CCC(C)CC2)c2c(C)c(C(=O)Nc3ccc(C)c(F)c3)sc2n1 | -28 | 1.1 | i | i | i | 7* | 114* | 0.42 | 140%* | 64%* | KCNQ1 APC inh=i
N#CC1=C(N)Oc2cc(O)ccc2C1c1ccc(Br)s1 (stereo not drawn) | -7 | 1.4 | i | i | i | i | x | x | x | x
CC(=O)c1ccc(N2CCN(S(=O)(=O)c3ccc4c(c3)NC(=O)CO4)CC2)cc1 | -7 | -0.23 | i | i | i | i | x | x | x | x
COC(=O)C(C)Sc1nnc2n(-c3cccc(C)c3)c(=O)c3c4c(sc3n12)CCCC4 (stereo not drawn) | -19 | 0.47 | i | i | i | 6* | 42* | 0.49 | 87%* | 52%*
S=C(NCCN(C1CCCCC1)C1CCCC1)Nc1cccc(Cl)c1 | -13 | -4.5* | i | i | i | 6* | 80* | 0.43 | 92%* | i
NC1=NC[C@H](c2ccccc2)N1CCCCC1CCCCC1 | -15 | -6.7* | i | i | i | 9* | 116* | 0.4 | 120%* | 88%* | KCNQ1 APC inh=+
N#Cc1cccc(NC(=O)COC(=O)c2ccc3c(=O)n4c(nc3c2)CCC4)c1 | 2 | 0.75 | x | i | i | i | x | x | x | x
Cc1cccc(N2C(=O)C(Oc3ccc(Cl)cc3Cl)C2C=O)c1C (stereo not drawn) | x | x | i | x | x | x | x | x | x | x
CC(C)(C)OC(=O)N1CCCC(C(=O)CC#N)C1 (stereo not drawn) | -11 | -0.36 | i | i | i | 9* | 96* | 0.49 | 109%* | 188%* | KCNQ1 APC inh=i

Bioassay records (PubChem)
